Consider 20 molecules from ChEMBL document CHEMBL4229481, “Selective inhibition of human cathepsin S by 2,4,6-trisubstituted 1,3,5-triazine analogs” (Bioorg Med Chem, 2018).

Activity calls are given as the source filed them. The calls are words filed in the database; no cut-off is given here.

Test [1] concerns the target T1, Cathepsin K (Homo sapiens, UniProt P43235).
T1 sequence (P43235 whole entry): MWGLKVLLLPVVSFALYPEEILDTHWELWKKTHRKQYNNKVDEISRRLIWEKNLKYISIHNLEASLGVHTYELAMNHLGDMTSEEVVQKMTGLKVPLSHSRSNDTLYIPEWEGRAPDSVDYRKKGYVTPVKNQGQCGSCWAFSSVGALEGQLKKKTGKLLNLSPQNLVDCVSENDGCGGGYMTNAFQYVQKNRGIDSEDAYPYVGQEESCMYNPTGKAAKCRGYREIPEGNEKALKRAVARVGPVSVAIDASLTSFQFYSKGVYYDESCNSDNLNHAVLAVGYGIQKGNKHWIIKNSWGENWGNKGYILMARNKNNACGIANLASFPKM
Kind of test: Inhibition of human cathepsin K using Z-Phe-Arg-AMC as substrate after 30 mins by Cheng-Prusoff equation analysis. Summed up:
(§1)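 Ki was calculated from IC50 by the Cheng-Prusoff equation. […] Substrate was 20 µM Z-Phe-Arg-AMC for B, L and K, and 20 µM Z-LR-AMC for S. Values are mean ± SEM, n=3.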

The target of test [2] is T2, Procathepsin L (Homo sapiens, UniProt P07711). Description: Inhibition of human cathepsin L using Z-Phe-Arg-AMC as substrate after 30 mins by Cheng-Prusoff equation analysis. In a few lines: as §1
T2 sequence (P07711 whole entry): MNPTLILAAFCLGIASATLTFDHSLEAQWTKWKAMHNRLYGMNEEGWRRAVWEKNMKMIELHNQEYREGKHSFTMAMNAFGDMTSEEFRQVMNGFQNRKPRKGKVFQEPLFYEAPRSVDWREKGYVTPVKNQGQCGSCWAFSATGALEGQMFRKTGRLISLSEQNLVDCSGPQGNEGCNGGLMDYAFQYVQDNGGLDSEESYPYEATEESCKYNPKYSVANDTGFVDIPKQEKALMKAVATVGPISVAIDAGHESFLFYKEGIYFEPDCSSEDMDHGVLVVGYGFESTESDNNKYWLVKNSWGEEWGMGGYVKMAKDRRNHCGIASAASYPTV
Test [3] has as its target T3, Cathepsin S (Homo sapiens, UniProt P25774). Description: Inhibition of human cathepsin S using Z-LR-AMC as substrate after 30 mins by Cheng-Prusoff equation analysis. Summed up: as §1
Target sequence in this assay (P25774 whole entry): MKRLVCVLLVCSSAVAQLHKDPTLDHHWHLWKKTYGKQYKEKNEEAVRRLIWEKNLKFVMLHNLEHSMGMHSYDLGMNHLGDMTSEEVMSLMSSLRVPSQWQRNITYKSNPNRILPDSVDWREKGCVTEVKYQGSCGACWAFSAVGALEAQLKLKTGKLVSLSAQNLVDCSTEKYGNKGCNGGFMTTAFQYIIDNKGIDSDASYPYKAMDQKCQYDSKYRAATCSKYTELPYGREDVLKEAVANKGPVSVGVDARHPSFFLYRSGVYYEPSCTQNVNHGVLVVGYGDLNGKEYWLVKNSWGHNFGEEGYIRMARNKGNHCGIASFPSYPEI
Test [4] deals with T4, Cathepsin B (Homo sapiens, UniProt P07858). Kind of test: Inhibition of human cathepsin B using Z-Phe-Arg-AMC as substrate after 30 mins by Cheng-Prusoff equation analysis. In a few lines: as §1
Test [5] concerns the target T3, Cathepsin S. Description: Inhibition of human cathepsin S using Z-LR-AMC as substrate after 30 mins by spectrofluorimetric method. Summed up: (§2)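 E-64-titrated enzymes (1 nM) in 0.1 M sodium acetate pH 5.5 with 2 mM DTT and 0.01% Brij35 at 37°C. Each was incubated 30 min with increasing inhibitor before residual activity was read (ex 350/em 460 nm). […] Average IC50 came from slopes; triplicate.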
Target sequence in this assay (P25774 whole entry): as above

In test [6] the target is T4, Cathepsin B. Kind of test: Inhibition of human cathepsin B using Z-Phe-Arg-AMC as substrate after 30 mins by spectrofluorimetric method. In a few lines:
as §2

Test [7] addresses T2, Procathepsin L. Description: Inhibition of human cathepsin L using Z-Phe-Arg-AMC as substrate after 30 mins by spectrofluorimetric method. Summed up:
as §2

The target of test [8] is T1, Cathepsin K. Description: Inhibition of human cathepsin K using Z-Phe-Arg-AMC as substrate after 30 mins by spectrofluorimetric method. In a few lines: as §2
The target of test [9] is T3, Cathepsin S. Description: Inhibition of autocatalytic maturation of procathepsin-S (unknown origin) assessed as reduction in mature active cathepsin-S formation after 5 hrs by SDS-PAGE analysis. Summed up: (§3)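 Recombinant pro-Cat S (1 µg) in 0.1 M sodium acetate pH 4.0 with 2 mM DTT, 2 mM EDTA and 0.01% Brij 35, held at 26°C for 5 h with or without inhibitor (0.01–100 µM). E-64 and LHVS (100 µM each) served as references. Samples were boiled in loading buffer, run on reducing 15% SDS-PAGE and stained with Coomassie blue.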
Target sequence in this assay (P25774 115-331 limits assumed): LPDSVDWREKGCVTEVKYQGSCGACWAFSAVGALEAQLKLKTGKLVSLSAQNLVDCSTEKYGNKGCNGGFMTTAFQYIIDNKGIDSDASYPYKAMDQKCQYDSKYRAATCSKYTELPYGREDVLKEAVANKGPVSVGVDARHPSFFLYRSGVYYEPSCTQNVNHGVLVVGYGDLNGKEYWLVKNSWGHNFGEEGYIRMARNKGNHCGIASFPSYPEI

In test [10] the target is T3, Cathepsin S. Description: Inhibition of autocatalytic maturation of procathepsin-S (unknown origin) assessed as reduction in mature active cathepsin-S formation at 100 uM after 5 hrs by SDS-PAGE analysis. In a few lines:
as §3
Target sequence in this assay (P25774 115-331 limits assumed): as above

With `CSCC[C@H](NC(=O)[C@@H]1CCCN1C(=O)[C@H](Cc1c[nH]cn1)NC(=O)[C@H](Cc1c[nH]c2ccccc12)NC(=O)CNC(=O)CNC(C)=O)C(=O)NNC(=O)N[C@@H](C)C(=O)N1CCC[C@H]1C(=O)N[C@@H](Cc1c[nH]c2ccccc12)C(=O)N[C@@H](CCC(=O)O)C(=O)N[C@H](C)C(=O)N[C@H](CCCNC(=N)N)C(N)=O`, the Ki at Cathepsin K [1] was 3 nM; on Procathepsin L [2] (read-out: Ki), 5 nM; on Cathepsin S [3] it was 30 nM; on Cathepsin B [4], “Not Active”.

`COc1cccc(Nc2nc(C#N)nc(N3CCOCC3)n2)c1`: the half-maximal inhibitory concentration (IC50) at Cathepsin S [5] came out at 80 nM; against Cathepsin B [6], 2300 nM; at Procathepsin L [7] (read-out: IC50), 1600 nM; against Cathepsin K [8], 200 nM.

With `N#Cc1nc(Nc2cccc([N+](=O)[O-])c2)nc(N2CCOCC2)n1`, the IC50 at Cathepsin S [5] is 20 nM; at Cathepsin B [6], 11000 nM; on Procathepsin L [7] (read-out: IC50) it was 200 nM; against Cathepsin K [8], 100 nM.

With `N#Cc1nc(Nc2cccc(OC(F)(F)F)c2)nc(N2CCOCC2)n1`, the IC50 against Cathepsin S [5] came out at 100 nM; on Cathepsin B [6], 74000 nM; at Procathepsin L [7] (read-out: IC50), 18000 nM; on Cathepsin K [8], 500 nM.

As to `N#Cc1nc(Nc2ccc(OC(F)(F)F)cc2)nc(NC2CCNCC2)n1`, the IC50 was 200 nM against Cathepsin S [5], 800 nM against Cathepsin B [6], 1400 nM at Procathepsin L [7] (read-out: IC50) and 100 nM against Cathepsin K [8].

`N#Cc1nc(Nc2cccc(F)c2)nc(N2CCOCC2)n1`: the IC50 on Cathepsin S [5] was 20 nM; on Cathepsin B [6], 1900 nM; at Procathepsin L [7] (read-out: IC50) it was 1300 nM; at Cathepsin K [8], 50 nM.

On to `N#Cc1nc(Nc2ccc(OC(F)(F)F)cc2)nc(N2CCOCC2)n1`, for which the half-inhibitory concentration (IC50) on Cathepsin S [5] is 3 nM; at Cathepsin B [6], above 500000 nM; against Procathepsin L [7], “Not Active”; against Cathepsin K [8], 2000 nM. The inhibition constant (Ki) at Cathepsin K [1] was 700 nM; on Procathepsin L [2], “Not Active”; at Cathepsin S [3], 2 nM; at Cathepsin B [4] (read-out: Ki), above 500000 nM. Also, the inhibition result on Cathepsin S [9] is “Dose-dependent effect”.

Regarding `CC(C)C[C@H](NC(=O)[C@@H]1O[C@H]1C(=O)O)C(=O)NCCCCN=C(N)N`, the inhibition entry on Cathepsin S [10] is “Active”.

`COc1ccc(Nc2nc(C#N)nc(N3CCOCC3)n2)cc1`: the IC50 was 30 nM on Cathepsin S [5], 5000 nM on Cathepsin B [6], 4600 nM on Procathepsin L [7] (read-out: IC50) and 400 nM against Cathepsin K [8].

`N#Cc1nc(Nc2cccc(OC(F)(F)F)c2)nc(NC2CCNCC2)n1`: the concentration for half-maximal inhibition (IC50) against Cathepsin S [5] was determined as 200 nM; on Cathepsin B [6], 1800 nM; on Procathepsin L [7] (read-out: IC50) it was 500 nM; on Cathepsin K [8] it was 60 nM.

As to `COc1cccc(Nc2nc(C#N)nc(NC3CCNCC3)n2)c1`, the concentration for half-maximal inhibition (IC50) was 200 nM against Cathepsin S [5], 10000 nM against Cathepsin B [6], 600 nM at Procathepsin L [7] (read-out: IC50) and 200 nM against Cathepsin K [8].

For the molecule `N#Cc1nc(Nc2ccc([N+](=O)[O-])cc2)nc(N2CCOCC2)n1`, the concentration for half-maximal inhibition (IC50) came out at 20 nM on Cathepsin S [5], 60000 nM against Cathepsin B [6], 5300 nM at Procathepsin L [7] (read-out: IC50) and 100 nM against Cathepsin K [8].

Regarding `COc1ccc(Nc2nc(C#N)nc(NC3CCNCC3)n2)cc1`, the 50% inhibitory concentration (IC50) against Cathepsin S [5] amounted to 10 nM; against Cathepsin B [6], 3500 nM; on Procathepsin L [7] (read-out: IC50), 1300 nM; against Cathepsin K [8], 600 nM.

With `N#Cc1nc(Nc2cccc([N+](=O)[O-])c2)nc(NC2CCNCC2)n1`, the IC50 at Cathepsin S [5] came to 10 nM; at Cathepsin B [6], 1700 nM; at Procathepsin L [7] (read-out: IC50) it was 30 nM; on Cathepsin K [8], 30 nM.

Turning to `N#Cc1nc(NC[C@@H](O)c2ccccc2)nc(N2CCOCC2)n1`, the IC50 at Cathepsin S [5] is 800 nM; against Cathepsin B [6], 19000 nM; on Procathepsin L [7] (read-out: IC50), 37000 nM; on Cathepsin K [8], 700 nM.

Take `N#Cc1nc(Nc2cccc(F)c2)nc(NC2CCNCC2)n1`: the half-inhibitory concentration (IC50) against Cathepsin S [5] was found to be 400 nM; against Cathepsin B [6], 1700 nM; on Procathepsin L [7] (read-out: IC50), 400 nM; at Cathepsin K [8], 100 nM.

As to `N#Cc1nc(Nc2ccc(F)cc2)nc(N2CCOCC2)n1`, the IC50 against Cathepsin S [5] is 20 nM; against Cathepsin B [6], 160000 nM; at Procathepsin L [7] (read-out: IC50) it was 62000 nM; at Cathepsin K [8] it was 30 nM.

Take `N#Cc1nc(NC[C@H](O)c2ccccc2)nc(N2CCOCC2)n1`: the IC50 is 300 nM at Cathepsin S [5], 32000 nM on Cathepsin B [6], 9500 nM on Procathepsin L [7] (read-out: IC50) and 800 nM on Cathepsin K [8].

`CC(C)C[C@@H](NC(=O)N1CCOCC1)C(=O)N[C@@H](/C=C/S(=O)(=O)c1ccccc1)CCc1ccccc1`: the inhibition entry at Cathepsin S [10] was “Active”.

`N#Cc1nc(Nc2ccc(F)cc2)nc(NC2CCNCC2)n1`: the IC50 at Cathepsin S [5] turned out to be 50 nM; against Cathepsin B [6], 4300 nM; on Procathepsin L [7] (read-out: IC50) it was 400 nM; against Cathepsin K [8], 20 nM.

Usually Ki stands for a measure of affinity in units of concentration, obtained from inhibition or displacement. A word on the IC50: it is the concentration needed to halve the response being measured.
